Apaf-1 inh = blocks human Apaf-1 apoptosome activity; reconstituted apoptosome caspase-3 activity, DEVD-Rh110 fluorescence; inhibition, % at 20 µM; actives 0.71% (n = 330,000); active means inhibition of at least 40% at 20 µM
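detection = Rh110 fluorescence intensity | test system = biochemical Apaf-1 apoptosome reconstitution | also added = cytochrome c and DEVD-Rh110 substrate | schedule = 30 min plus 50 min, RT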
PAFAH1B3 FP inh = PAFAH1B3 (human) inhibition; Q15102; recombinant PAFAH1B3, FP-rhodamine probe, fluorescence polarization; inhibition, % at 3.39 µM; actives 0.28% (n = 340,000);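 active means inhibition above the screen-wide average of all tested compounds plus 3 SD, cut at about 25% in these data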
Target sequence (Q15102 whole entry, looked up): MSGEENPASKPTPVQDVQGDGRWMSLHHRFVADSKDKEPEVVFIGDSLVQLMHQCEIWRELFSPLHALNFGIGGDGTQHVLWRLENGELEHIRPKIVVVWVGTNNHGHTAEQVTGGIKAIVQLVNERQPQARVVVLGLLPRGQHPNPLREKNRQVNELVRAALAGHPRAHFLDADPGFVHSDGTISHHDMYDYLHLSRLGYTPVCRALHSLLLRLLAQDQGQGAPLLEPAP
TDP2 inh = TDP2 (human) inhibition, absorbance primary screen; recombinant TDP2, T5PNP hydrolysis, p-nitrophenol absorbance 415 nm; actives 0.34% (n = 370,000); inhibition, % at 12.8 µM;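 active means inhibition above the mean of all tested compounds plus 3 SD, set per campaign, cut at about 25% in these data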
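Evaluation: % inhibition relative to enzyme-containing and enzyme-free wells. Material: recombinant human TDP2. Benchmarks: enzyme-free and DMSO wells. Timing: enzyme reaction with compound for 2 h at 37 °C. Compound dosing: 12.8 µM only. Measured by: p-Nitrophenol epi absorbance. Reagent: T5PNP substrate at 5 mM, a TopII-DNA adduct mimic. Replication: single well per compound.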
PAFAH2 inh = inhibitors of human PAFAH2. Q99487. recombinant PAFAH2, FP-rhodamine activity probe, fluorescence polarization. inhibition, % at 3.39 µM. actives 0.99% (n = 340,000);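 active means inhibition above the mean over all tested compounds plus 3 SD, cut at about 30% in these data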;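 further: inhibitors block probe labeling of enzyme so polarization drops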
PAFAH1B2 inh = inhibitors of human PAFAH1B2. recombinant PAFAH1B2, FP-rhodamine activity probe, fluorescence polarization. inhibition, % at 3.39 µM. actives 1.2% (n = 340,000). AID 492953;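 active means inhibition above the mean of all tested compounds plus 3 SD, cut at about 24% in these data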
Target sequence (P68402 whole entry, looked up): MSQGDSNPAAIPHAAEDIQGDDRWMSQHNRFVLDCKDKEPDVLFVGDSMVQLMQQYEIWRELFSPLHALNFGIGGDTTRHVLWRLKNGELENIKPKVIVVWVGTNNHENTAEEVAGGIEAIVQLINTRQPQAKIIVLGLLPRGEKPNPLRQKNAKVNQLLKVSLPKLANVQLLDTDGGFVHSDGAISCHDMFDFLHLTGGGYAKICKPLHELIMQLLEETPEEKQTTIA
PAFAH2 FP conf = confirmation of human PAFAH2 inhibitors; shares compounds with PAFAH2 inh; recombinant PAFAH2, FP-rhodamine activity probe, fluorescence polarization; inhibition, % at 3.39 µM; actives 65% (n = 2,300); AID 493030;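 active means mean inhibition over three repeats above a set limit taken from the earlier primary screen, cut at about 30% in these data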;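 further: inhibitor blocks binding of rhodamine activity probe so polarization falls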
Hits are given with their value; - = inactive; . = no result shown. In the library only some 2.3% were active in any assay of this set; here they are far more common.

SMILES | Apaf-1 inh | PAFAH1B3 FP inh | TDP2 inh | PAFAH2 inh | PAFAH1B2 inh | PAFAH2 FP conf
COc1cc(-n2c(C)nc3cc(C(=O)N4CCCCC4)ccc32)cc(OC)c1OC | . | . | - | . | . | .
O=C(COC(=O)c1ccccc1SCC(=O)N1CCCC1)NCc1ccccc1 | - | - | - | - | - | .
COc1cc(/C=C/C(=O)OCC(=O)Nc2ccc(NC(C)=O)cc2)cc(S(=O)(=O)N2CCc3ccccc32)c1OC | - | - | - | - | - | .
O=C(c1cccc(Cl)c1)N1CCN(c2ccnc3cc(Cl)ccc23)CC1 | . | . | - | . | . | .
CC(C)(C)S(=O)(=O)N1Cc2cc(CO)ccc2[C@@H]1CCO | . | . | - | . | . | .
O=C1N(c2ccc3c(c2)OCCO3)C(c2ccccc2)C1(F)F (stereo unspecified) | - | - | - | 101 | - | -
Cc1ccc(NC(=O)COC(=O)C2CC2)c(Br)c1 | - | - | - | 55 | - | 39
CC(=O)Nc1cccc(C(=O)OCC(=O)Nc2ccc(Cl)cn2)c1 | - | - | - | 44 | - | 33
CCCC[C@H]1C2CC(OC(=O)Nc3cccc(Cl)c3)C(C2)[C@H]2CCCCN21 (stereo partly specified) | . | . | - | . | . | .
Cc1cc(C(=O)OCC(=O)Nc2cccc([N+](=O)[O-])c2)c(C)o1 | - | - | - | 75 | - | 78
N/C(Cc1ccc(Cl)cc1Cl)=N\OC(=O)c1ccccc1 | - | - | - | 77.8 | - | 77.7
COc1ccc(CNC(=O)CC23CC4CC(CC(C4)C2)C3)cc1 | - | - | - | - | - | .
CC(C)(C)c1ccc(-c2nnc(SCC(=O)Nc3ccc(S(=O)(=O)Nc4nccs4)cc3)n2-c2ccc(Cl)cc2)cc1 | . | . | - | . | . | .
CCOc1ccc(NC(=O)COC(=O)c2cc(C)oc2C)cc1 | - | - | - | 57 | - | 53
COc1cc(OC)c2c(-c3ccccc3)cc(=O)oc2c1C(CCN1CCCCC1)c1ccc2c(c1)OCO2 (stereo unspecified) | - | - | - | - | - | .
CC(C)N(C(=S)NCc1ccccc1)C(C)C | - | - | - | - | - | .
CCN(c1ccc(NC(=O)COC(=O)c2ccc(C)s2)cc1)C(C)C | - | - | - | 46 | - | 40
COc1ccc(C(=O)OCC(=O)NC2CCCC2)c(OC)c1OC | - | - | - | 89 | - | 81
CCOc1ccc(N(CC(=O)Nc2c(C)n(C)n(-c3ccccc3)c2=O)S(=O)(=O)c2ccc3c(c2)N(C(=O)C2CCC2)CC3)cc1 | . | . | - | . | . | .
CCCc1cc(=O)n2[nH]c(Cc3ccccc3)nc2n1 | - | - | - | 31 | - | -
C=CCN1C(=O)/C(=C2/Sc3ccccc3N2CCCS(=O)(=O)O)SC1=S | - | - | - | 34 | - | -
O=C(NNC(=O)C1CCN(S(=O)(=O)c2ccc(Cl)cc2)CC1)c1ccc(S(=O)(=O)N2CCCCC2)cc1 | - | - | - | - | - | .
COc1ccccc1/C=C/C(=O)OCC(=O)Nc1ccc2c(c1)OCCO2 | - | - | - | 80 | - | 78
COC(=O)[C@]12C[C@H](CC(=O)N3CCCC3)C(=O)N(Cc3ccccc3)C1=C[C@H](C1CCCC1)O[C@@H]2C | . | . | - | . | . | .
NS(=O)(=O)c1cccc(NC(=O)COC(=O)CC2CC3CCC2C3)c1 (stereo unspecified) | - | - | - | 35 | - | -
SMILES | Apaf-1 inh | PAFAH1B3 FP inh | TDP2 inh | PAFAH2 inh | PAFAH1B2 inh | PAFAH2 FP conf
O=C(O/N=C1\CCS(=O)(=O)c2sccc21)c1c(F)cccc1F | - | - | - | - | - | .
CCn1c(=O)n2n(c1=O)[C@]1(C=C(C)C2)CN(Cc2ccc(OC)cc2OC)C(NC(=O)c2ccccc2)=N1 | . | . | - | . | . | .
COCCN(C(=S)Nc1c(C)cc(C)cc1C)C(C)c1cccs1 (stereo unspecified) | - | - | - | 31 | - | -
COC(=O)c1c(-c2ccc(OC)cc2)c2c(c3c4cc(OC)ccc4n(S(=O)(=O)c4ccc(C)cc4)c13)C(=O)N(C)C2 | . | . | - | . | . | .
O=C(N[C@H](C(=O)N1CCC[C@H]1C(=O)NC1CCCC1)C1CCCCC1)c1ccc(Cl)c(Cl)c1 | . | . | - | . | . | .
CC(=O)N1CCN(C(=O)c2cccc(S(=O)(=O)N3CCN(c4ccc(F)cc4)CC3)c2)CC1 | - | - | - | - | - | .
Cc1cc(C)c(NC(=O)COC(=O)C23CC4CC(CC(O)(C4)C2)C3)c(Cl)c1 | - | - | - | 47 | - | 34
COc1ccccc1/C=C/C(=O)OCC(=O)N1CCc2ccccc21 | - | - | - | 77 | - | 71

Screens as filed in PubChem.
